Screening results: PubChem, several laboratories
Compounds with a hit are over-represented: about 4.9% of the library has one in this group of screens.
STAT1 blocker = STAT1 signaling inhibition; NIH 3T3 STAT1-luciferase reporter, IFN-gamma, luminescence; inhibition, % at 5.5 µM; 200,000 tested, 0.35% active; AID 920;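 active = inhibition above a set limit, the mean inhibition across all tested compounds plus 3 SD, cut at about 34% in these data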;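 note: 0% = IFN-gamma with DMSO and 100% = IFN-gamma with 300 µM nifuroxazide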
APP 5'UTR act = activates APP 5'UTR luciferase reporter | SH-SY5Y APP 5'UTR luciferase reporter, luminescence; zero percent = DMSO vehicle wells | activation, % at 2 µM | 190,000 tested, 1% active;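 active = activation above a set limit, based on mean plus 3 SD of controls, cut at about 140% in these data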
STAT3 blocker = reduces IL-6 driven STAT3 reporter signal | U3A cells, IL-6 STAT3-luciferase reporter, luminescence; host cell line lacks STAT1 | inhibition, % at 5.5 µM | 190,000 tested, 0.89% active | AID 862;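 active = inhibition above the mean inhibition across all screened compounds plus 3 SD, cut at about 44% in these data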;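 note: 0% = DMSO only wells and 100% = 100 µM nifuroxazide control wells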
NF-kB neuron act = compounds increasing NF-kB expression in human neuronal cells. NF-kB reporter expression; stronger effect = higher value. 190,000 tested, 1.6% active. fold change at 12.5 µM; in the data active = fold change above about 3.3
STAT1 act = increases IFN-gamma driven STAT1 reporter signal; 200,000 tested, 2.6% active; NIH 3T3 STAT1-luciferase reporter, luminescence; 100% = IFN-gamma alone, no compound; activation (% of control), % at 5.5 µM; AID 932;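 active = activation above the screen-wide mean activation plus 3 SD, cut at about 130% in these data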;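 note: raw ratio to IFN-gamma control signal so 100% means no change and 0% no light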
STAT3 act = activators of IL-6 induced STAT3 signaling. U3A cells, IL-6 STAT3-luciferase reporter, luminescence; 100% = signal with IL-6 EC80 alone. activation (% of control), % at 5.6 µM. 190,000 tested, 0.91% active;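 active = activation above the screen-wide mean of compound activation plus 3 SD, cut at about 130% in these data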;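 note: 0% = background luminescence of wells with medium and substrate only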
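Test system: human U3A cells carrying STAT3-luciferase construct; control set: IL-6-only wells as 100% reference; timing: compound pre-incubation 1 h before IL-6, then 6 h stimulation at 37 °C; also added: IL-6 stimulus at 33 ng/mL final; evaluation: % activation versus median of IL-6-stimulated wells; detection: reporter luminescence signal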
Numbers without * were called inactive; . = no result given.

SMILES	STAT1 blocker	APP 5'UTR act	STAT3 blocker	NF-kB neuron act	STAT1 act	STAT3 act
O=C(NC1CCCC1)C1CCN(C(=O)c2ccc(-c3ccccc3)cc2)CC1	7	1	2	1	91	101
COc1ccc(Nc2nc(-c3cc4cccc(OC)c4oc3=O)cs2)cc1	8	24	30	1.3	92	75
Cc1ccsc1C(=O)NNC(=O)C1CCCCC1C(=O)O (configuration not stated)	-43	97	16	1.4	129*	89
CCOC(=O)N1CCN(c2ccc(O)cc2)CC1	6	24	9	3.5*	95	95
COc1ccc(NC(=O)c2ccsc2NC(C)=O)cc1	-13	8	31	1.3	112	76
CN1C(=O)/C(=C\C=C2/CCCN2C)N(C)C1=S	-31	11	5	5.7*	128	97
Cc1ccc2[nH]c3c(c2c1)CN(C(=O)CN1CCCc2ccccc21)CC3	-1	-2	-35	0.83	99	133*
Cc1cccc(Nc2nc(N)nc(CSc3nccn3C)n2)c1	-40	26	-6	2	136*	109
Nc1cc(N)cc(-c2nc3ccccc3[nH]2)c1	-10	15	-14	0.56	109	118
COCCN(C(=S)Nc1c(C)cc(C)cc1C)C(C)c1cccs1 (configuration not stated)	10	6	-4	0.92	89	106
Cc1cc(C)nc(N/N=C/c2cccc(Cl)c2)n1	-10	65	12	1.2	109	93
O=C(Nc1ccccc1Br)C1CC(=O)N(c2ccc3c4c(cccc24)CC3)C1 (configuration not stated)	-8	1	-2	0.78	107	101
Cc1ccc2nc(NC(=O)/C=C/c3ccc4c(c3)OCO4)sc2c1	-2	21	5	1.1	104	94
Cc1ccc([N+](=O)[O-])cc1NC(=O)C(Sc1ccccc1)c1ccccc1 (configuration not stated)	-7	-8	-8	1.7	107	105
CCCCCOc1ccc(OC(=O)c2ccncc2)cc1	-6	-12	2	3.8*	105	101
Cc1ccc(N=C2NC(=O)/C(=C\c3ccsc3)S2)c(C)c1	-7	-18	-7	4.4*	106	104
CC(C)C(NC(=O)C1CCCCC1)C(=O)NCCc1ccccc1 (configuration not stated)	-3	-10	-6	1.3	103	105
Clc1ccccc1-c1nc(-c2ccccc2)n[nH]1	-35	109	-14	4*	132*	120
CC(C)CN1C(=O)C(=Nc2cccnc2)c2ccccc21	-7	4	-8	1.1	104	108
CC(C)(O)C#Cc1ccc(C(=O)NC2CCCCC2)s1	-24	35	-19	1.9	123	115
Cn1cccc1C(=O)OCc1cc(Cl)cc2c1OCOC2	-49	52	-6	2.2	145*	107
OC(CNCC(c1ccc(Cl)cc1Cl)c1c[nH]c2ccccc12)c1ccccc1 (configuration not stated)	-3	-12	10	1.3	103	98
CC1=C(C)CC(C(=O)NCC(=O)c2ccccc2)C(C(=O)O)C1 (configuration not stated)	-36	89	-20	1.6	133*	117
CC(C)c1ccc(NC(=O)NN2CCOCC2)cc1	-53	86	1	1.7	146*	107
CCCCN=C1NC(=O)C(CC(=O)NCCc2ccc(OC)cc2)S1 (configuration not stated)	1	4	12	0.62	99	89
SMILES	STAT1 blocker	APP 5'UTR act	STAT3 blocker	NF-kB neuron act	STAT1 act	STAT3 act
CCc1cccc(N=c2c([N+](=O)[O-])nn(-c3ccc(Cl)cc3)n2O)c1	0	10	-3	4.9*	100	100
O=c1oc2ccccc2n1CSc1nc2ccccc2s1	-40	96	-10	3.3*	137*	115
O=C(NCCCN1CCOCC1)c1cc(-c2ccccc2)on1	-20	19	-17	5.5*	118	117
c1cncc(-c2nc(-c3ccc4c(c3)OCO4)cs2)c1	-47	54	5	2.5	143*	99
CCOC(=O)c1c(C)[nH]c(C(=O)COC(=O)CNC(=O)c2ccccc2Cl)c1C	-36	37	-15	2.5	132*	111
O=C(Nc1cccc(O)c1)c1ccc(C(F)(F)F)cc1	-5	91	42	3.7*	104	68
COc1ccc2o/c(=N/NC(=S)Nc3ccccc3)c(C(N)=O)cc2c1	-4	11	-2	1.1	104	102
Cc1nc2cc(NC(=O)CCS(=O)(=O)c3ccccc3)ccc2s1	-55	135	-12	3.2	150*	109
O=c1[nH]nc(SCc2nc3ccccc3s2)n1C1CC1	-23	37	-30	1.2	120	127
CCSc1nnc(NC(=O)/C=C/c2ccc3c(c2)OCO3)s1	-6	-7	11	1.4	105	92
N#Cc1c(Cl)nsc1NN	-16	49	6	1.1	112	96
COc1ccc(-n2c(C)cc(C(=O)CSc3ccc(NC(C)=O)cc3)c2C)cc1	-7	7	-1	1.3	106	102
Fc1cccc(C2NN=C(c3ccccc3)S2)c1 (configuration not stated)	-71	182*	40	9*	163*	66
Cc1occc1C(=O)NNC(=O)c1ccccc1C(=O)O	-51	181*	-7	1.4	146*	110
CCOC(=O)c1sc(Nc2nc(OC)cc(OC)n2)nc1C	-4	-1	-24	0.65	102	127
COCC(=O)Nc1nc2ccccc2s1	-21	7	-11	1.9	120	109
CCCC(=O)Nc1ccc2oc(-c3ccc(OC)c(Br)c3)nc2c1	-11	49	6	1.5	108	99
Cn1c(CC(=O)Nc2ccccc2C(F)(F)F)c(Sc2ccccc2)c2ccccc21	5	5	5	1	95	97
CCOC(=O)N1CCN(CCC(=O)Nc2cc([N+](=O)[O-])ccc2OC)CC1	-4	17	11	1.1	104	98
O=C(NCC(=O)N1CC(O)CC1C(=O)N1CC(O)CC1C(=O)OCc1ccccc1)OCc1ccccc1 (configuration not stated)	5	15	10	1.3	96	99
O=C(Cn1cnc([N+](=O)[O-])n1)NCCO	-8	11	.	1	106	.
CS(=O)c1ccccc1-c1nc(-c2ccc(Cl)cc2)no1 (configuration not stated)	-42	34	11	2.1	138*	92
Cc1ccc2c(COC(=O)CNC(=O)c3ccccc3)cc(=O)oc2c1	-4	19	-3	1.1	106	101
CCN(CC)C(=O)CCc1nnc(Cc2cccc(C(F)(F)F)c2)o1	-51	113	-9	3.3*	146*	110
COc1cccc(/C=N/NC(=O)c2ccc(-c3ccccc3)cc2)c1O	3	-18	16	0.8	97	85
Cc1ccc(-c2nc3ccccc3n2C)o1	-32	46	26	3.6*	130*	83
Cc1cccc(N2C(=O)CC(SC(=Nc3ccccc3)Nc3ccccc3)C2=O)c1 (configuration not stated)	6	-5	-8	0.69	95	111
c1c2c(cc3sc(N4CCOCC4)nc13)OCO2	-20	92	22	3.2	118	86
